Assay results gathered from unrelated publications.
Route: intravenous

| Structure (SMILES) | species | sample | dose | setting | quantity | value |
| --- | --- | --- | --- | --- | --- | --- |
| Cn1cnc(Cn2c(=O)[nH]/c(=N\c3cc4cn(C)nc4cc3Cl)n(Cc3cc(F)c(F)cc3F)c2=O)n1 | male Sprague-Dawley rat | plasma | 5 mg/kg |  | clearance | 1.03 mL/min/kg |
| C[C@H](C(=O)N[C@H]1COc2ccccc2[C@@H]1S(C)(=O)=O)c1ccc(F)cc1 | male Sprague-Dawley rat | plasma | 0.5 mg/kg |  | clearance | 10 mL/min/kg |
| [2H]C([2H])(c1cc(F)c(F)cc1F)n1c(=O)n(Cc2ncn(C)n2)c(=O)[nH]/c1=N\c1cc2cn(C)nc2cc1Cl | male Sprague-Dawley rat | plasma | 5 mg/kg |  | clearance | 1.11 mL/min/kg |
| CCCCCCCC(=O)N[C@@H](CCCCN)C(=O)N[C@@H](CCCCN)C(=O)N[C@@H](C)C(=O)N[C@@H](CC(C)C)C(=O)N[C@@H](CCCCN)C(=O)N[C@@H](CC(C)C)C(=O)N[C@@H](C)C(=O)N[C@@H](CCCCN)C(=O)N[C@@H](CCCCN)C(=O)N1CCC[C@H]1C(=O)N[C@@H](CC(C)C)C(=O)N[C@@H](CCCCN)C(=O)N[C@@H](CC(C)C)C(=O)N[C@@H](CC(C)C)C(=O)N[C@@H](CCCCN)C(N)=O | male Sprague-Dawley rat | blood | 3 mg/kg | infusion | clearance | 192 mL/min/kg |
| N=c1c2c(-c3ccccc3)c(-c3ccccc3)n(Cc3ccccc3)c2ncn1[C@H]1CC[C@H](O)CC1 | male Sprague-Dawley rat | plasma | 2 mg/kg | single dose | clearance | 19.6 mL/min/kg |
| CCCC[C@@H]1NC(=O)[C@H](Cc2ccc(O)cc2)NC(=O)[C@@H]2CCCN2C(=O)[C@H](CC(=O)O)NC(=O)[C@H](C)NC(=O)[C@H](Cc2ccccc2)NC(=O)[C@@H]2CSCCC(=O)N3CN(CN(C3)C(=O)CCSC[C@@H](C(=O)N[C@@H](C)C(N)=O)NC1=O)C(=O)CCSC[C@H](NC(=O)[C@H](C)NC(C)=O)C(=O)N[C@@H]([C@@H](C)CC)C(=O)N[C@@H](CCC(=O)O)C(=O)N[C@@H](CCC(=O)O)C(=O)N[C@H](CCCCNC(=O)CCc1cn(CCOCCOCCOCCN(CCOCCOCCOCCC(=O)N[C@H]3CSCCC(=O)N4CN5CN(C4)C(=O)CCSC[C@H](NC(=O)[C@@H](CC(=O)O)NC(=O)[C@H](Cc4cccc6ccccc46)NC(=O)[C@@H]4CCCN4C3=O)C(=O)N[C@@H](CCSC)C(=O)N[C@@H](CCCCNC(=N)N)C(=O)N[C@@H](CC(=O)O)C(=O)N[C@@H](Cc3c[nH]c4ccccc34)C(=O)N[C@@H](CO)C(=O)N[C@@H]([C@@H](C)O)C(=O)N3CCC[C@H]3C(=O)N3C[C@H](O)C[C@H]3C(=O)N[C@@H](Cc3c[nH]c4ccccc34)C(=O)N[C@H](C(N)=O)CSCCC5=O)CCOCCOCCOCCn3cc(CCC(=O)NCCCC[C@H]4NC(=O)[C@H](CCC(=O)O)NC(=O)[C@H](CCC(=O)O)NC(=O)[C@H]([C@@H](C)CC)NC(=O)[C@@H](NC(=O)[C@H](C)NC(C)=O)CSCCC(=O)N5CN6CN(C5)C(=O)CCSC[C@H](NC(=O)[C@H](Cc5ccc(O)cc5)NC(=O)[C@H](CCC(N)=O)NC4=O)C(=O)N[C@@H](Cc4ccccc4)C(=O)N[C@@H](C)C(=O)N[C@@H](CC(=O)O)C(=O)N4CCC[C@H]4C(=O)N[C@@H](Cc4ccc(O)cc4)C(=O)N[C@@H](CCCC)C(=O)N[C@H](C(=O)N[C@@H](C)C(N)=O)CSCCC6=O)nn3)nn1)C(=O)N[C@@H](CCC(N)=O)C(=O)N[C@@H](Cc1ccc(O)cc1)C(=O)N2 | rat | plasma | 2 mg/kg |  | clearance | 9.8 mL/min/kg |
| Cc1cc(C)nc(Nc2ncc(C(=O)NCCc3c(C)[nH]c4ccccc34)cn2)c1 | Sprague-Dawley rat | plasma |  |  | clearance | 81 mL/min/kg |
| O=C(O)CCCO | male Sprague-Dawley rat | urine | 600 mg/kg |  | renal clearance | 1.89 mL/min/kg |
| CCCC[C@@H]1NC(=O)[C@H](Cc2ccc(O)cc2)NC(=O)[C@@H]2CCCN2C(=O)[C@H](CC(=O)O)NC(=O)[C@H](C)NC(=O)[C@H](Cc2ccccc2)NC(=O)[C@@H]2CSCCC(=O)N3CN(CN(C3)C(=O)CCSC[C@H](NC(C)=O)C(=O)N[C@@H](CC(C)(C)C)C(=O)N[C@@H](CCC(=O)O)C(=O)N[C@@H](CCC(=O)O)C(=O)N[C@H](CCCCNC(=O)CCc3cn(CCOCCOCCOCCN(CCOCCOCCOCCC(=O)N[C@H]4CSCCC(=O)N5CN6CN(C5)C(=O)CCSC[C@H](NC(=O)[C@@H](CC(=O)O)NC(=O)[C@H](Cc5cccc7ccccc57)NC(=O)[C@@H]5CCCN5C4=O)C(=O)N[C@@H](CCSC)C(=O)N[C@@H](CCCCNC(=N)N)C(=O)N[C@@H](CC(=O)O)C(=O)N[C@@H](Cc4c[nH]c5ccccc45)C(=O)N[C@@H](CO)C(=O)N[C@@H]([C@@H](C)O)C(=O)N4CCC[C@H]4C(=O)N4C[C@H](O)C[C@H]4C(=O)N[C@@H](Cc4c[nH]c5ccccc45)C(=O)N[C@H](C(N)=O)CSCCC6=O)CCOCCOCCOCCn4cc(CCC(=O)NCCCC[C@H]5NC(=O)[C@H](CCC(=O)O)NC(=O)[C@H](CCC(=O)O)NC(=O)[C@H](CC(C)(C)C)NC(=O)[C@@H](NC(C)=O)CSCCC(=O)N6CN7CN(C6)C(=O)CCSC[C@H](NC(=O)[C@H](Cc6ccc(O)cc6)NC(=O)[C@@H]6CCCN6C5=O)C(=O)N[C@@H](Cc5ccccc5)C(=O)N[C@@H](C)C(=O)N[C@@H](CC(=O)O)C(=O)N5CCC[C@H]5C(=O)N[C@@H](Cc5ccc(O)cc5)C(=O)N[C@@H](CCCC)C(=O)N[C@H](C(N)=O)CSCCC7=O)nn4)nn3)C(=O)N3CCC[C@H]3C(=O)N[C@@H](Cc3ccc(O)cc3)C(=O)N2)C(=O)CCSC[C@@H](C(N)=O)NC1=O | rat | plasma | 2 mg/kg |  | clearance | 11 mL/min/kg |
| O=C1c2cc(COc3ccccc3)nn2CCC1c1ccc(F)cc1 (stereo not drawn) | male Sprague-Dawley rat | plasma | 0.2 mg/kg |  | clearance | 120 mL/min/kg |
| CN(C)C(=O)Oc1cc(OC(=O)N(C)C)cc(-c2cc3ccc(O)cc3o2)c1 | male rat | plasma | 5 mg/kg |  | clearance | 140 mL/min/kg |
| CCCC[C@@H]1NC(=O)[C@H](Cc2ccc(O)cc2)NC(=O)[C@@H]2CCCN2C(=O)[C@H](CC(=O)O)NC(=O)[C@H](C)NC(=O)[C@H](Cc2ccccc2)NC(=O)[C@@H]2CSCCC(=O)N3CN(CN(C3)C(=O)CCSC[C@@H](C(=O)N[C@@H](CNC(=O)CCc3cn(CCOCCOCCOCCN(CCOCCOCCOCCC(=O)N[C@H]4CSCCC(=O)N5CN6CN(C5)C(=O)CCSC[C@H](NC(=O)[C@@H](CC(=O)O)NC(=O)[C@H](Cc5cccc7ccccc57)NC(=O)[C@@H]5CCCN5C4=O)C(=O)N[C@@H](CCSC)C(=O)N[C@@H](CCCCNC(=N)N)C(=O)N[C@@H](CC(=O)O)C(=O)N[C@@H](Cc4c[nH]c5ccccc45)C(=O)N[C@@H](CO)C(=O)N[C@@H]([C@@H](C)O)C(=O)N4CCC[C@H]4C(=O)N4C[C@H](O)C[C@H]4C(=O)N[C@@H](Cc4c[nH]c5ccccc45)C(=O)N[C@H](C(N)=O)CSCCC6=O)CCOCCOCCOCCn4cc(CCC(=O)NC[C@H](NC(=O)[C@@H]5CSCCC(=O)N6CN7CN(C6)C(=O)CCSC[C@H](NC(=O)[C@H](Cc6ccc(O)cc6)NC(=O)[C@@H]6CCCN6C(=O)[C@@H](C)NC(=O)[C@H](CCC(=O)O)NC(=O)[C@@H]6CCCN6C(=O)[C@H](CC(C)(C)C)NC(=O)[C@@H](NC(C)=O)CSCCC7=O)C(=O)N[C@@H](Cc6ccccc6)C(=O)N[C@@H](C)C(=O)N[C@@H](CC(=O)O)C(=O)N6CCC[C@H]6C(=O)N[C@@H](Cc6ccc(O)cc6)C(=O)N[C@@H](CCCC)C(=O)N5)C(N)=O)nn4)nn3)C(N)=O)NC1=O)C(=O)CCSC[C@H](NC(C)=O)C(=O)N[C@@H](CC(C)(C)C)C(=O)N1CCC[C@H]1C(=O)N[C@@H](CCC(=O)O)C(=O)N[C@H](C)C(=O)N1CCC[C@H]1C(=O)N[C@@H](Cc1ccc(O)cc1)C(=O)N2 | rat | plasma | 2 mg/kg |  | clearance | 8.7 mL/min/kg |
